For one assay, the system named is Aspergillus niger. The assay is described as follows: Antimicrobial activity against Aspergillus niger (ATCC 16404). The format is functional. The method, boiled down: (§1)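 Spores came from Eugon agar slants grown 1 week at 32 °C, suspended at 10⁶/mL in Eugon broth or saline, and applied by Steers replicator. The lowest inhibitory concentration was read after 48-72 h at 32 °C.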

Assay [1] relates to Trichophyton benhamiae. The assay is described as follows: Compound was tested for the antimicrobial activity against Trichophyton mentagrophytes (ATCC 4807); Range is 12.5-25. The format is functional, Arthroderma benhamiae. The procedure, abridged: as §1
For assay [2], the system named is Candida albicans. The assay is described as follows: Compound was tested for the antimicrobial activity against Candida albicans (ATCC 10231, NRRL Y-477); Range is 50 to >100. The format is functional. The procedure, abridged: (§2)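 Agar dilution MIC. Stocks and twofold serial dilutions in DMF or 50% aqueous DMF were mixed 1:100 into molten Eugon agar, giving final 100, 50, 25, 12.5, 6.2, 3.1 mcg/mL (further dilutions sometimes) and ≤1% DMF. Inocula came from 24 h Eugon agar slants at 32 °C, suspended at 10⁶ cells/mL and applied with a Steers replicator. MIC (lowest concentration inhibiting growth) was read after 24 h at 32 °C.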

For assay [3], the system named is Trichophyton benhamiae. The assay is described as follows: Compound was tested for the antimicrobial activity against Trichophyton mentagrophytes (ATCC 4807); Range is 6.2-25. The class given is functional, Arthroderma benhamiae. The method, boiled down:
as §1

Assay [4] deals with Staphylococcus aureus. The assay is described as follows: Antimicrobial activity against Staphylococcus aureus (ATCC 6538, NRRL B2747); Range is <3.1-6.2. The class given is functional. The procedure, abridged: as §2
The test system of assay [5] is Enterococcus faecalis. The assay is described as follows: Antimicrobial activity against Streptococcus faecalis (ATCC 10541). The format is functional. The procedure, abridged: as §2
For assay [6], the system named is Candida albicans. The assay is described as follows: Compound was tested for the antimicrobial activity against Candida albicans (ATCC 10231, NRRL Y-477); Range is 25 to >100. The format is functional. The procedure, abridged: as §2
The test system of assay [7] is Trichophyton benhamiae. The assay is described as follows: Antimicrobial activity against Trichophyton mentagrophytes (ATCC 4807). The class given is functional, Arthroderma benhamiae. The procedure, abridged:
as §1

For assay [8], the system named is Trichophyton benhamiae. The assay is described as follows: Compound was tested for the antimicrobial activity against Trichophyton mentagrophytes (ATCC 4807); Range is <3.1-6.2. The class given is functional, Arthroderma benhamiae. The procedure, abridged: as §1
Assay [9] relates to Staphylococcus aureus. The assay is described as follows: Compound was tested for the antimicrobial activity against Staphylococcus aureus (ATCC 6538, NRRL B2747); Range is 6.2-12.5. The format is functional. The method, boiled down:
as §2

Assay [10] deals with Trichophyton benhamiae. The assay is described as follows: Compound was tested for the antimicrobial activity against Trichophyton mentagrophytes (ATCC 4807); Range is <3.1-12.5. The format is functional, Arthroderma benhamiae. The procedure, abridged: as §1
Assay [11] concerns Candida albicans. The assay is described as follows: Compound was tested for the antimicrobial activity against Candida albicans (ATCC 10231, NRRL Y-477); Range is 12.5-100. The class given is functional. The procedure, abridged: as §2
The subject of assay [12] is Enterococcus faecalis. The assay is described as follows: Compound was tested for the antimicrobial activity against Streptococcus faecalis (ATCC 10541); Range is 25-50. The format is functional. The procedure, abridged: as §2
For assay [13], the system named is Staphylococcus aureus. The assay is described as follows: Antimicrobial activity against Staphylococcus aureus (ATCC 6538, NRRL B2747). The format is functional. The procedure, abridged: as §2
In assay [14] the test system is Trichophyton benhamiae. The assay is described as follows: Compound was tested for the antimicrobial activity against Trichophyton mentagrophytes (ATCC 4807); Range is 25-50. The class given is functional, Arthroderma benhamiae. The procedure, abridged: as §1
The test system of assay [15] is Candida albicans. The assay is described as follows: Compound was tested for the antimicrobial activity against Candida albicans (ATCC 10231, NRRL Y-477); Range is 50-100. The class given is functional. The procedure, abridged: as §2
The test system of assay [16] is Candida albicans. The assay is described as follows: Compound was tested for the antimicrobial activity against Candida albicans (ATCC 10231, NRRL Y-477); Range is 100 to >100. The class given is functional. The procedure, abridged:
as §2

Assay [17] concerns Trichophyton benhamiae. The assay is described as follows: Compound was tested for the antimicrobial activity against Trichophyton mentagrophytes (ATCC 4807); Range is 6.2-12.5. The format is functional, Arthroderma benhamiae. The procedure, abridged:
as §1

The subject of assay [18] is Candida albicans. The assay is described as follows: Antimicrobial activity against Candida albicans (ATCC 10231, NRRL Y-477). The class given is functional. The method, boiled down: as §2
The subject of assay [19] is Candida albicans. The assay is described as follows: Compound was tested for the antimicrobial activity against Candida albicans (ATCC 10231, NRRL Y-477); Range is 25-50. The class given is functional. The procedure, abridged:
as §2

We go through 14 compounds from ChEMBL document CHEMBL1121696, “Antimicrobial 3-methyleneflavanones” (1981).

Converted amounts (≈) assume the structure as drawn.

As for `C=C1C(=O)c2ccccc2OC1c1ccc(N(C)C)cc1` (stereo not drawn), the figures for the MIC in the assay on Aspergillus niger and against Trichophyton benhamiae [1] were 100 µg/mL (≈ 358 µM) and 12.5 µg/mL (≈ 44.7 µM), respectively.

Regarding `C=C1C(=O)c2ccccc2OC1c1ccc(OC)cc1` (stereo not drawn), the MIC with Candida albicans [2] is greater than 50 µg/mL; with Trichophyton benhamiae [1] it was 12.5 µg/mL (≈ 46.9 µM).

For `C=C1C(=O)c2ccccc2OC1c1ccc2ccccc2c1` (stereo not drawn), the MIC in the assay with Aspergillus niger was greater than 100 µg/mL; with Trichophyton benhamiae [3] it was 6.2 µg/mL (≈ 21.7 µM); in the assay on Staphylococcus aureus [4], less than 3.1 µg/mL; with Enterococcus faecalis [5] it was 50 µg/mL (≈ 175 µM); in the assay on Candida albicans [6], greater than 25 µg/mL.

Regarding `C=C1C(=O)c2cc(C)ccc2OC1c1ccccc1` (stereo not drawn), the MIC against Trichophyton benhamiae [7] amounted to 6.2 µg/mL (≈ 24.8 µM).

Turning to `C=C1C(=O)c2ccccc2OC1c1ccc(C)cc1` (stereo not drawn), in the assay on Trichophyton benhamiae [8], the minimal inhibitory concentration (MIC) was less than 3.1 µg/mL.

As for `CN(C)CC1C(=O)c2ccccc2OC1c1ccccc1` (stereo not drawn), the MIC against Staphylococcus aureus [9] is 6.2 µg/mL (≈ 22 µM); in the assay on Trichophyton benhamiae [10] it was less than 3.1 µg/mL; in the assay with Candida albicans [11], 12.5 µg/mL (≈ 44.4 µM).

Regarding `C=C1C(=O)c2ccccc2OC1c1ccc(Cl)cc1Cl` (stereo not drawn), the values for the MIC against Trichophyton benhamiae [3] and with Enterococcus faecalis [12] were 6.2 µg/mL (≈ 20.3 µM) and 25 µg/mL (≈ 81.9 µM), respectively.

With `C=C1C(=O)c2ccccc2OC1(C)C`, the MIC is greater than 100 µg/mL in the assay with Staphylococcus aureus [13]; 25 µg/mL (≈ 133 µM) against Trichophyton benhamiae [14]; greater than 100 µg/mL against Aspergillus niger; greater than 100 µg/mL against Enterococcus faecalis [5]; 50 µg/mL (≈ 266 µM) in the assay with Candida albicans [15].

Regarding `C=C1C(=O)c2ccccc2OC1(c1ccccc1)c1ccncc1` (stereo not drawn), the MIC in the assay on Trichophyton benhamiae [1] was 12.5 µg/mL (≈ 39.9 µM); in the assay on Candida albicans [16], greater than 100 µg/mL.

`C=C1C(=O)c2ccccc2OC1(c1ccccc1)c1cccs1` (stereo not drawn): the MIC in the assay on Trichophyton benhamiae [3] is 6.2 µg/mL (≈ 19.5 µM).

On to `C=C1C(=O)c2ccc(OC)cc2OC1c1ccc(Cl)cc1` (stereo not drawn), for which the MIC with Trichophyton benhamiae [17] is 6.2 µg/mL (≈ 20.6 µM); against Staphylococcus aureus [4], less than 3.1 µg/mL; with Candida albicans [6], greater than 25 µg/mL.

As for `CN(C)CC1(C)C(=O)c2ccccc2OC1c1ccccc1` (stereo not drawn), the MIC with Staphylococcus aureus [13], in the assay with Aspergillus niger, in the assay on Candida albicans [18], against Trichophyton benhamiae [7] and in the assay on Enterococcus faecalis [5] was greater than 50 µg/mL each time.

As to `C=C1C(=O)c2ccccc2OC1c1ccc(C#N)cc1` (stereo not drawn), the minimum inhibitory concentration (MIC) with Trichophyton benhamiae [3] is 6.2 µg/mL (≈ 23.7 µM).

On to `C=C1COc2ccccc2C1=O`, for which the minimum inhibitory concentration (MIC) against Staphylococcus aureus [13] worked out at 50 µg/mL (≈ 312 µM); in the assay on Aspergillus niger it was 100 µg/mL (≈ 624 µM); against Trichophyton benhamiae [17], 6.2 µg/mL (≈ 38.7 µM); against Enterococcus faecalis [5] it was 100 µg/mL (≈ 624 µM); in the assay on Candida albicans [19], 25 µg/mL (≈ 156 µM).

Broadly, the MIC is the lowest concentration that inhibits growth of the organism. Lower therefore signals greater potency.
